Compound activity from PubChem.
FGF22 binding: FGF22 (human) thermal shift binding | recombinant FGF22 thermal shift, SYPRO orange fluorescence; percent of sucrose octasulfate shift, DMSO zero | activity (Tm shift, normalised), % at 9.99 µM | actives 1.5% (n = 340,000) | AID 651658;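 active = mean Tm shift, scaled 0 neutral to 100 positive control, at about 1.3% or above, every replicate too, limit read from the data; inconclusive = no clear call, values can overlap the other calls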
NSD2 inh: inhibitors of human histone methyltransferase NSD2; O96028; NSD2 peptide methylation, AlphaScreen, 120 min; inhibition, % at 12.5 µM; actives 0.54% (n = 310,000); in the data active = inhibition above about 50%
Target sequence (O96028 whole entry, looked up): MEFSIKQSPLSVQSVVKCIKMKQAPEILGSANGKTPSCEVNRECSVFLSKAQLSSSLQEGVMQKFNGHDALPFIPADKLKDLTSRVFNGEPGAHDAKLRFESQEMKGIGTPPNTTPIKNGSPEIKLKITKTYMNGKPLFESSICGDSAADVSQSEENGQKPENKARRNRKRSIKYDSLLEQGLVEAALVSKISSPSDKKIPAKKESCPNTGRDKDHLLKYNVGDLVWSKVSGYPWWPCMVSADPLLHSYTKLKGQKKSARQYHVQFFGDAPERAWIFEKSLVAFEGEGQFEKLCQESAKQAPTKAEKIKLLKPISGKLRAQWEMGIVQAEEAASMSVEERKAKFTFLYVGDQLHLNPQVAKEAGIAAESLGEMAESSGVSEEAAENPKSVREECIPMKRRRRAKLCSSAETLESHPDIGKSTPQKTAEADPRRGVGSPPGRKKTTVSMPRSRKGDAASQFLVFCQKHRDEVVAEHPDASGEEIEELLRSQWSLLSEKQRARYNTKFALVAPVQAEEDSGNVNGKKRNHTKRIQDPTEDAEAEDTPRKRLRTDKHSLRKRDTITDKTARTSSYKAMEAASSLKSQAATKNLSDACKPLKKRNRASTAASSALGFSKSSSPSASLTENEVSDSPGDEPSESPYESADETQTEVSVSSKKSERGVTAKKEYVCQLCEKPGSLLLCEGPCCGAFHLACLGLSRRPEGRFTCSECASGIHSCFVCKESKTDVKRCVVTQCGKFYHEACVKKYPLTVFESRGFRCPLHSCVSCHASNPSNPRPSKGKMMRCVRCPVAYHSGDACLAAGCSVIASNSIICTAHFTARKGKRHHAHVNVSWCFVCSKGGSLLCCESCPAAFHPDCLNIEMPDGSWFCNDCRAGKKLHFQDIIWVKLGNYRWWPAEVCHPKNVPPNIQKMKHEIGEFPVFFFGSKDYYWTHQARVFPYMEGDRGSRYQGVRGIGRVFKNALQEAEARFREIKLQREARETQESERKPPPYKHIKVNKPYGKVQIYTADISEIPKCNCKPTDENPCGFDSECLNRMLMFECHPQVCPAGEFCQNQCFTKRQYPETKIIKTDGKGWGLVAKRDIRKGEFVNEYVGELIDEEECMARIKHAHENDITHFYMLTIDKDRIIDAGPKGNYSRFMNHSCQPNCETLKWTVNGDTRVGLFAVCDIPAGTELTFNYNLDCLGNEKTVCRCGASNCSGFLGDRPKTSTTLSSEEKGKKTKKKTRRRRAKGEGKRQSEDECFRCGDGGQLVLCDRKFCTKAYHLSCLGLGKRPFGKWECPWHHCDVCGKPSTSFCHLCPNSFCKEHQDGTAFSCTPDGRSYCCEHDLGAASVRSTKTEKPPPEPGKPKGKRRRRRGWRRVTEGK
Casp6 inh: inhibitors of human caspase-6 | P55212 | purified caspase-6, Z-VEID-R110 cleavage fluorescence | inhibition, % at 12.5 µM | actives 0.53% (n = 350,000) | AID 686996;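 active = mean inhibition across replicates at least about 35%, with every replicate also reaching that limit, limit read from the data; inconclusive = only one of the two criteria met; inactive = neither criterion met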;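 note: 0% = median of neutral control wells and 100% = no fluorescence left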
SIRT5 inh: inhibitors of human sirtuin-5 desuccinylase | inhibition, % at 15 µM | Purified SirT5, succinyl-peptide AMC, trypsin-coupled fluorescence | actives 1.1% (n = 330,000); in the data active = inhibition above about 15%; inconclusive = no clear call, values can overlap the other calls
UCH37 DUB inh: blocks the human deubiquitinase UCH37 | Q9Y5K5 | purified proteasome/UCH37, Ub-AMC cleavage fluorescence | inhibition, % (no concentration beside the values) | actives 0.33% (n = 330,000) | AID 588478;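 active = mean inhibition over replicate wells above about 20%, limit read from the data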;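 note: 0% = compound-free wells with enzyme and 100% = wells lacking proteasome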
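Assay system: Proteasome-bound UCH37. Buffer or medium: pH 7.4 Tris-HCl (50 mM) with ovalbumin, ATP-MgCl2, DTT. Incubation: 30 min preincubation with enzyme, 25 min cleavage at room temperature. Measured by: fluorescence, ex 355 nm, em 460 nm. Read-out basis: percent inhibition. Control set: wells without proteasome as full block, compound-free enzyme plus substrate as uninhibited.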
* hit, by the source's call; ? = inconclusive; · = no result given. Most compounds without a hit are left out; they make up all but 2.6% or so of the library.

SMILES	FGF22 binding	NSD2 inh	Casp6 inh	SIRT5 inh	UCH37 DUB inh
O=C(O)CC1=C(Nc2ccccc2)C(=O)N(c2ccccc2)C1c1ccc(F)cc1 (configuration not stated)	43*	2	-1	-4	0
O=C(CNC(=O)c1cccc(F)c1)OCC(=O)N1CCN(C(=O)c2ccco2)CC1	42	-3	1	29*	1
COCCNCC(=O)C12CC3CC(CC(C3)C1)C2	0	10	-2	23*	0
C[C@@H]1CN([C@@H](C)CO)S(=O)(=O)c2ccc(C#CC(C)(C)O)cc2O[C@@H]1CN(C)C(=O)CN(C)C	0	·	1	1	·
Cc1ccc(C)c(NC(=O)CCC(=O)NN=C2CC(=O)CC(C)(C)C2)c1	·	·	·	·	1
CCOc1ccc2nc(N3C(=O)C(O)=C(C(=O)c4ccco4)C3c3ccco3)sc2c1 (configuration not stated)	0	26	36*	3	6
COc1ccccc1OCC(=O)Nc1ccncc1	0	0	-2	-2	3
C[C@@H]1CN([C@@H](C)CO)C(=O)c2c(c3ccccc3n2C)-c2ccccc2CO[C@H]1CN(C)Cc1ccc(Cl)c(Cl)c1	·	·	2	-1	·
O=C(CCc1ccccc1)Nc1ccccc1C(F)(F)F	44*	0	0	-1	3
CCC(C)N(C(=O)CSc1ccc(NC(C)=O)cc1)C1CCS(=O)(=O)C1 (configuration not stated)	43*	-1	1	-9	1
Cc1ccc(Sc2ncccc2C(=O)O)cc1	·	-5	·	·	2
CC(C)NC(=O)N(C)C[C@@H]1Oc2cc(C#C[C@H](C)O)ccc2S(=O)(=O)N([C@H](C)CO)C[C@@H]1C	0	·	2	1	·
O=C(OCc1ccccc1)N1CCC2CC1c1ccc(N3CCN(Cc4ccccc4)CC3)cc12 (configuration not stated)	0	·	-4	-2	·
CC(C)(C)OC(=O)CNC(=O)c1nc[nH]c1C(=O)N1CCc2ccccc2C1	0	·	3	4	31*
CCCCCNC(=O)C(c1cc2ccccc2o1)n1c(=O)c(-c2ccccc2)nc2ccccc21 (configuration not stated)	0	·	-3	19*	·
COc1ccc(CN(C)C[C@H]2Oc3c(NC(=O)Nc4ccc(F)cc4)cccc3C(=O)N([C@@H](C)CO)C[C@@H]2C)cc1	0	·	0	30*	·
COc1ccc(NC(=O)N(C)C[C@@H]2Oc3ccc(NC(=O)Nc4ccc(C(F)(F)F)cc4)cc3C(=O)N([C@@H](C)CO)C[C@@H]2C)cc1	1	·	·	·	·
C[C@H]1CN([C@@H](C)CO)C(=O)c2cc(-c3cccc(F)c3)cnc2O[C@@H]1CN(C)C(=O)C1CCOCC1	0	·	0	-2	·
CCOC(=O)c1ccc(S(=O)(=O)N2CCC(C(=O)N3CCN(c4ccccc4OC)CC3)CC2)cc1	0	3	48*	3	3
C[C@@H]1CN([C@H](C)CO)C(=O)c2cccc(NC(=O)C3CCOCC3)c2O[C@@H]1CN(C)S(=O)(=O)c1ccc(Cl)cc1	0	·	1	0	·
O=C(CCc1nnc(CCCCc2ccccc2)o1)N(CCO)Cc1ccccc1	0	-2	-2	-1	3
CCOc1cc(C(=O)NC(CC(=O)O)c2ccc(OC3CCCC3)cc2)cc(OCC)c1OCC (configuration not stated)	0	0	-1	24*	1
C[C@H]1CN([C@@H](C)CO)C(=O)c2cc(-c3cccnc3)cnc2O[C@H]1CN(C)C(=O)c1cccc(F)c1	0	·	-3	0	·
C[C@@H]1CN([C@H](C)CO)C(=O)c2cccc(NC(=O)CCCCCC(=O)Nc3ccccc3N)c2O[C@H]1CN(C)Cc1ccccc1	0	·	1	13	·
CCn1c(N)nc2c1c(=O)n(C)c(=O)n2C	0	·	0	0	2
SMILES	FGF22 binding	NSD2 inh	Casp6 inh	SIRT5 inh	UCH37 DUB inh
Cc1ccc(S(=O)(=O)N(C)C[C@@H]2Oc3cc(-c4cccc(F)c4)ccc3S(=O)(=O)N([C@H](C)CO)C[C@H]2C)cc1	0	·	0	?	·
CCC(=O)N1CCN(c2ccc(NC(=O)c3ccc(Br)o3)cc2)CC1	44*	12	2	3	5
CC(C)c1ccc(OCc2cccc(C(=O)N/N=C/c3cccnc3)c2)cc1	28*	-4	7	-4	·
COCCN1CCN(Cc2nc(C3(c4ccc(C)cc4)CCCC3)no2)CC1	43*	-2	3	3	0
Cc1cccc(C(=O)NNS(=O)(=O)c2ccccc2)c1O	43*	-1	7	-1	-3
CO[C@@H]1CN(C)C(=O)c2cc(NC(=O)NC3CCCCC3)ccc2OC[C@H](C)N(CCc2ccccc2)C[C@@H]1C	0	·	0	4	·
O=C(O)Cn1cc(/C=C2/NC(=O)N(c3ccc(Cl)cc3)C2=O)c2ccccc21	2.4*	·	3	4	0
CN(C)C(=O)C[C@H]1C[C@@H]2c3cc(NC(=O)c4cccnc4)ccc3O[C@@H]2[C@H](CO)O1	·	·	2	-2	·
COc1ccc(NC(=O)N[C@H]2CC[C@@H](CCNC(=O)Nc3cc(F)ccc3F)O[C@H]2CO)cc1	0	·	-128	2	·
O=C1NN(c2ccccc2)C(=O)/C1=C/c1ccc(-c2ccc(Cl)c(C(=O)O)c2)o1	0	24	55*	14	2
CN1CCN(C(=O)c2ccc(C(F)(F)F)cc2)CC1	42	-2	-3	6	6
NC(=O)C(=O)NN=Cc1c[nH]c2ccc(Br)cc12	·	·	·	·	6
COc1ccc(C=NNC(=O)c2ccc3nc[nH]c3c2)c(OC)c1	·	·	·	·	6
CCC1=NN(C(=O)c2ccccc2O)C(O)(c2ccccc2)C1 (configuration not stated)	0	8	72*	0	·
COC1=CC(=Cc2c(N)n3nc(CC(=O)N4CCOCC4)sc3nc2=O)C=C(OC)C1=O	-1	9	3	15	·
Nc1nc(NC(=O)c2ccc(F)cc2)ns1	0	·	1	·	27*
C[C@@H]1CN([C@H](C)CO)C(=O)c2ccccc2-c2ccccc2CO[C@@H]1CN(C)Cc1ccc(Cl)c(Cl)c1	-1	·	1	2	·
COc1ccc(CC(=O)NCC2CCCN(Cc3ccc(OC(F)(F)F)cc3)C2)cc1 (configuration not stated)	0	-1	0	21*	·
CCCS(=O)(=O)N1CCCC(C(=O)NCc2ccc(C)cc2)C1 (configuration not stated)	·	-5	·	·	-7
COc1ccc(CC(=O)Nc2ccc(C(C)=O)cc2)cc1	0	-2	2	-2	0
COc1cccc(-c2ccc([C@H]3[C@H](CO)N4C(=O)CN(C(=O)C5CCCCC5)C[C@@H]34)cc2)c1	·	·	·	-1	·
CC(C)CC(=O)NNC(=S)Nc1ccc(S(N)(=O)=O)cc1	0	-2	1	·	3
O=C(CCNC(=O)c1ccc(Br)cc1)NNC(=O)c1ccccc1	43*	6	-4	-4	-2
C[C@@H]1CN([C@@H](C)CO)C(=O)CCCn2nncc2CO[C@@H]1CN(C)C(=O)C1CCCCC1	0	·	-1	-4	·
